Reference: ChEMBL document CHEMBL1148762, “Lysosome and HER3 (ErbB3) selective anticancer agent kahalalide F: semisynthetic modifications and antifungal lead-exploration studies” (J Med Chem, 2007)
≈ marks a conversion by molar mass, not a printed value. Calls of active or inactive are those of the source. No cut-off for these calls is given here.

Key:
SK-OV-3 = test: Cytotoxicity against human SK-OV3 cells; assay type: functional
Summary of the method: (§1)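 NCI Developmental Therapeutics Program cell panel. GI50 is the concentration that reduces growth of treated cells to half that of untreated controls. TGI is the concentration that completely halts growth.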

ACHN = test: Cytotoxicity against human ACHN cells; assay type: functional; summary of the method: as §1
PC-3 = test: Cytotoxicity against human PC3 cells; assay type: functional; summary of the method: as §1
Hs-578T = test: Cytotoxicity against human HS578T cells; assay type: functional; summary of the method: as §1
Fusarium proliferatum [1] = test: Antimicrobial activity against Fusarium proliferatum at 0.3 uM after 72 hrs by microtiter assay; assay type: functional
Summary of the method: (§2)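 96-well microdilution broth assay with conidia (3 × 10^5 conidia/mL, harvested from 7-day PDA cultures and filtered) against F. oxysporum, F. proliferatum and F. solani at 0.3, 3 and 30 µM. Plates were held at 24 ± 1 °C under a 12 h photoperiod. Growth was read at 620 nm at 24, 48 and 72 h and reported as percent inhibition from mean absorbance with standard error.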

Fusarium proliferatum [2] = test: Antimicrobial activity against Fusarium proliferatum at 3 uM after 48 hrs by microtiter assay; assay type: functional; summary of the method: as §2
Fusarium proliferatum [3] = test: Antimicrobial activity against Fusarium proliferatum at 3 uM after 72 hrs by microtiter assay; assay type: functional; summary of the method: as §2
Aspergillus fumigatus = test: Antimicrobial activity against Aspergillus fumigatus ATCC 90906; assay type: functional, organism-based
Cryptococcus neoformans = test: Antimicrobial activity against Cryptococcus neoformans ATCC 90113; assay type: functional, organism-based
Fusarium proliferatum [4] = test: Antimicrobial activity against Fusarium proliferatum at 0.3 uM after 48 hrs by microtiter assay; assay type: functional; summary of the method: as §2
Escherichia coli = test: Antimicrobial activity against Escherichia coli; assay type: functional, organism-based
Staphylococcus aureus = test: Antimicrobial activity against methicillin-resistant Staphylococcus aureus; assay type: functional, organism-based
Candida albicans = test: Antimicrobial activity against Candida albicans ATCC 90028; assay type: functional, organism-based
[5] = test system: Mycobacterium intracellulare; test: Antimicrobial activity against Mycobacterium intracellular ATCC 23068; assay type: functional, organism-based
Leishmania donovani = test: Antiparasitic activity against Leishmania donovani; assay type: functional, organism-based
[6] = test system: Mycobacterium tuberculosis; test: Antibacterial activity against Mycobacterium tuberculosis H37Rv at 16 ug/mL by micro plate alamar blue assay; assay type: functional
Summary of the method: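 M. tuberculosis H37Rv ATCC 27294 grown in BACTEC 12B medium; microplate Alamar blue assay (MABA). Primary screen at a single concentration of 16 µg/mL, read as percent inhibition.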

[7] = test system: Mycobacterium tuberculosis; test: Antibacterial activity against Mycobacterium tuberculosis H37Rv by micro plate alamar blue assay; assay type: functional
Fusarium oxysporum [8] = test: Antimicrobial activity against Fusarium oxysporum at 0.3 uM after 48 hrs by microtiter assay; assay type: functional; summary of the method: as §2
Fusarium oxysporum [9] = test: Antimicrobial activity against Fusarium oxysporum at 0.3 uM after 72 hrs by microtiter assay; assay type: functional; summary of the method: as §2
Fusarium solani [10] = test: Antimicrobial activity against Fusarium solani at 0.3 uM after 48 hrs by microtiter assay; assay type: functional; summary of the method: as §2
Fusarium solani [11] = test: Antimicrobial activity against Fusarium solani at 0.3 uM after 72 hrs by microtiter assay; assay type: functional; summary of the method: as §2
Fusarium oxysporum [12] = test: Antimicrobial activity against Fusarium oxysporum at 3 uM after 48 hrs by microtiter assay; assay type: functional; summary of the method: as §2
Fusarium oxysporum [13] = test: Antimicrobial activity against Fusarium oxysporum at 3 uM after 72 hrs by microtiter assay; assay type: functional; summary of the method: as §2
Fusarium solani [14] = test: Antimicrobial activity against Fusarium solani at 3 uM after 48 hrs by microtiter assay; assay type: functional; summary of the method: as §2
Fusarium solani [15] = test: Antimicrobial activity against Fusarium solani at 3 uM after 72 hrs by microtiter assay; assay type: functional; summary of the method: as §2
Fusarium oxysporum [16] = test: Antimicrobial activity against Fusarium oxysporum at 30 uM after 48 hrs by microtiter assay; assay type: functional; summary of the method: as §2
Fusarium oxysporum [17] = test: Antimicrobial activity against Fusarium oxysporum at 30 uM after 72 hrs by microtiter assay; assay type: functional; summary of the method: as §2
Fusarium solani [18] = test: Antimicrobial activity against Fusarium solani at 30 uM after 48 hrs by microtiter assay; assay type: functional; summary of the method: as §2
Fusarium solani [19] = test: Antimicrobial activity against Fusarium solani at 30 uM after 72 hrs by microtiter assay; assay type: functional; summary of the method: as §2
A549 = test: Cytotoxicity against human A549 cells; assay type: functional; summary of the method: as §1
NCI-H322M = test: Cytotoxicity against human NCI-H322M cells; assay type: functional; summary of the method: as §1
RPMI-8226 = test: Cytotoxicity against human RPMI8226 cells; assay type: functional; summary of the method: as §1
HCC 2998 = test: Cytotoxicity against human HCC2998 cells; assay type: functional; summary of the method: as §1
HCT-15 = test: Cytotoxicity against human HCT15 cells; assay type: functional; summary of the method: as §1
HT-29 = test: Cytotoxicity against human HT29 cells; assay type: functional; summary of the method: as §1
KM12 = test: Cytotoxicity against human KM12 cells; assay type: functional; summary of the method: as §1
SNB-75 = test: Cytotoxicity against human SNB75 cells; assay type: functional; summary of the method: as §1
UACC-257 = test: Cytotoxicity against human UACC257 cells; assay type: functional; summary of the method: as §1
Fusarium proliferatum [20] = test: Antimicrobial activity against Fusarium proliferatum at 30 uM after 48 hrs by microtiter assay; assay type: functional; summary of the method: as §2
Fusarium proliferatum [21] = test: Antimicrobial activity against Fusarium proliferatum at 30 uM after 72 hrs by microtiter assay; assay type: functional; summary of the method: as §2
Fusarium proliferatum [22] = test: Fungicidal activity against Fusarium proliferatum at 30 uM after 72 hrs by microtiter plate assay; assay type: functional, organism-based
Summary of the method: (§3)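 After 72 h of microtiter broth exposure at 30 µM, 20 µL from each well was plated onto compound-free potato dextrose agar and incubated 3 days at 28 °C. No regrowth was scored fungicidal; regrowth was scored fungistatic.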

Fusarium solani [23] = test: Fungicidal activity against Fusarium solani at 30 uM after 72 hrs by microtiter assay; assay type: functional, organism-based; summary of the method: as §3
Fusarium proliferatum [24] = test: Antifungal activity against Fusarium proliferatum at 20 ug/mL after 3 days by fluorescence assay; assay type: functional, organism-based
Summary of the method: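 Fusarium proliferatum conidia in potato dextrose broth in a tube with the coumarin (DEAC)-labelled probe at 20 µg/mL, held at 24 ± 1 °C. Hyphae and mycelia were viewed at 4, 8, 16, 24, 48 and 72 h by light and epifluorescence microscopy at 400× and 1000×. Conidia were first checked for autofluorescence.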

Fusarium oxysporum [25] = test: Fungicidal activity against Fusarium oxysporum at 30 uM after 72 hrs by microtiter plate assay; assay type: functional, organism-based; summary of the method: as §3

C/C=C1\NC(=O)[C@H](Cc2ccccc2)NC(=O)[C@@H](C(C)C)NC(=O)[C@@H]([C@H](C)CC)NC(=O)[C@H](NC(=O)[C@H](NC(=O)[C@H](CCCN)NC(=O)[C@H]2CCCN2C(=O)[C@H](NC(=O)[C@@H](NC(=O)[C@@H](NC(=O)[C@H](NC(=O)CCCC(C)C)C(C)C)[C@@H](C)O)C(C)C)C(C)C)[C@H](C)CC)[C@H](C)OC(=O)[C@H](C(C)C)NC1=O [KAHALALIDE F]
GI50 (SK-OV-3): 191 nM
TGI (SK-OV-3): 355 nM
GI50 (ACHN): 1660 nM
TGI (ACHN): 3240 nM
GI50 (PC-3): 170 nM
TGI (PC-3): 324 nM
GI50 (Hs-578T): 162 nM
TGI (Hs-578T): 479 nM
inhibition at 0.3 µM (Fusarium proliferatum [1]): 0%
inhibition at 3 µM (Fusarium proliferatum [2]): 0%
inhibition at 3 µM (Fusarium proliferatum [3]): 0%
IC50 (Aspergillus fumigatus): 3210 nM
MFC (Aspergillus fumigatus): 20 µM (≈ 29.6 µg/mL)
MIC (Aspergillus fumigatus): 10 µM (≈ 14.8 µg/mL)
IC50 (Cryptococcus neoformans): 1530 nM
MFC (Cryptococcus neoformans): 5 µM (≈ 7.39 µg/mL)
MIC (Cryptococcus neoformans): 5 µM (≈ 7.39 µg/mL)
inhibition at 0.3 µM (Fusarium proliferatum [4]): 0%
Activity (Escherichia coli): inactive
Activity (Staphylococcus aureus): inactive
IC50 (Candida albicans): 3020 nM
MFC (Candida albicans): 20 µM (≈ 29.6 µg/mL)
MIC (Candida albicans): 10 µM (≈ 14.8 µg/mL)
IC50 [5]: > 20000 nM
MBC [5]: > 20 µM
MIC [5]: > 20 µM
IC50 (Leishmania donovani): 17 µg/mL (≈ 11.5 µM)
IC90 (Leishmania donovani): 34 µg/mL (≈ 23 µM)
inhibition at 16 µg/mL [6]: 67%
MIC [7]: > 16 µg/mL
inhibition at 0.3 µM (Fusarium oxysporum [8]): 0%
inhibition at 0.3 µM (Fusarium oxysporum [9]): 0%
inhibition at 0.3 µM (Fusarium solani [10]): 0%
inhibition at 0.3 µM (Fusarium solani [11]): 0%
inhibition at 3 µM (Fusarium oxysporum [12]): 0%
inhibition at 3 µM (Fusarium oxysporum [13]): 0%
inhibition at 3 µM (Fusarium solani [14]): 9.9%
inhibition at 3 µM (Fusarium solani [15]): 0%
inhibition at 30 µM (Fusarium oxysporum [16]): 100%
inhibition at 30 µM (Fusarium oxysporum [17]): 99.6%
inhibition at 30 µM (Fusarium solani [18]): 98.9%
inhibition at 30 µM (Fusarium solani [19]): 99.9%
GI50 (A549): 135 nM
TGI (A549): 302 nM
GI50 (NCI-H322M): 191 nM
TGI (NCI-H322M): 372 nM
GI50 (RPMI-8226): 1740 nM
TGI (RPMI-8226): 6920 nM
GI50 (HCC 2998): 288 nM
TGI (HCC 2998): 616 nM
GI50 (HCT-15): 269 nM
TGI (HCT-15): 741 nM
GI50 (HT-29): 162 nM
TGI (HT-29): 316 nM
GI50 (KM12): 182 nM
TGI (KM12): 363 nM
GI50 (SNB-75): 224 nM
TGI (SNB-75): 1900 nM
GI50 (UACC-257): 1020 nM
TGI (UACC-257): 2820 nM
inhibition at 30 µM (Fusarium proliferatum [20]): 99.8%
inhibition at 30 µM (Fusarium proliferatum [21]): 100%
Activity (Fusarium proliferatum [22]): Active
Activity (Fusarium solani [23]): Active
Activity (Fusarium proliferatum [24]): Active
Activity (Fusarium oxysporum [25]): Active
